The values below come from the array DNA melting data of Ke et al. (doi:10.1101/2024.01.08.574731).

Data set [1] can be described thus: folding enthalpy; higher = less favourable; fluorescence melt of hairpins on a sequencing array, two-state fit. As to conditions: sodium 0.088 M. Summed up:
(§1)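 Hairpins were imaged by Cy3 fluorescence on a sequenced MiSeq flow cell with annealed Cy3 and quencher oligos, in 50 mM Na-HEPES pH 8.0, 25 mM NaCl, in 2.5 °C steps up to 60 °C. Bootstrapped two-state fits of normalised signals gave melting temperature and folding enthalpy. Four replicates were combined by inverse variance, and fitted temperatures were raised by 9.35 °C to match UV melts.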

The nature of data set [2]: melting temperature; fluorescence melt of hairpins on a sequencing array, two-state fit, raised by 9.35 °C to match UV melts. As to conditions: sodium 0.088 M. Summed up:
as §1

Consider GACCGTACGAAAGTAGTC (((..(((....)))))), for which the folding enthalpy in data set [1] is -13.1 kcal/mol. In data set [2], the Tm turned out to be 26.5 °C.

As for GCCACGCGAAAGCTTCGC ((.(.((....)).).)), the folding enthalpy in data set [1] is -7.03 kcal/mol. Besides, the Tm in data set [2] is 33.6 °C.

On to GCACTAACGAAAGTTTGC (((..(((....)))))), for which, in data set [1], the folding enthalpy is -15 kcal/mol. The Tm in data set [2] stood at 32.7 °C.

For GCGAAACGAAAGTTCCGC (((.(((....))).))), the folding enthalpy in data set [1] is -38.2 kcal/mol. Also, the Tm in data set [2] is 52.5 °C.

Turning to GTTGCGCGAAAGCGTAAC (((.(((....))).))), the folding enthalpy in data set [1] was -29.8 kcal/mol. For the same sequence, in data set [2], the Tm came to 58.1 °C.

Take GTCTACGAAAGTAGGGAC ((((((....)))..))): the folding enthalpy in data set [1] was -16.2 kcal/mol. Further, in data set [2], the Tm turned out to be 32.3 °C.

As to GCCATAGCGAAAGCTGGC (((..(((....)))))), the folding enthalpy in data set [1] was -25.5 kcal/mol. The Tm in data set [2] was found to be 56.5 °C.

For the sequence GTTTTGACGAAAGTCAAC (((..(((....)))))), the folding enthalpy in data set [1] was -11.5 kcal/mol. In data set [2], the Tm amounted to 34.6 °C.

For GGTTGCGAAAGCAGCACC ((((((....)))..))), in data set [1], the folding enthalpy is -12.4 kcal/mol. Moreover, the Tm in data set [2] came out at 41 °C.

As to GAATACGAAAGTAGATTC ((((((....)))..))), in data set [1], the folding enthalpy was -20.3 kcal/mol. Also, the Tm in data set [2] worked out at 29.1 °C.

In the case of GCGTGGTTACGC ((((....)))), the folding enthalpy in data set [1] was -21.7 kcal/mol. In addition, in data set [2], the Tm was determined as 54.9 °C.

With GCAAGGCGAAAGCTTCGC ((.(.((....)).).)), the folding enthalpy in data set [1] was -12.2 kcal/mol. The Tm in data set [2] came out at 40.9 °C.

As for GATCGGTAGGCCGATC ((((((....)))))), in data set [1], the folding enthalpy is -40.5 kcal/mol. Besides, the Tm in data set [2] is 57.9 °C.

GAAGGGCGAAAGCCTTTC (((.(((....))).))): the folding enthalpy in data set [1] was -17.9 kcal/mol. For the same sequence, in data set [2], the Tm turned out to be 49.4 °C.

Consider GATCACTGTGTGATC ((((((...)))))), for which, in data set [1], the folding enthalpy is -31 kcal/mol. Moreover, in data set [2], the Tm is 61.7 °C.

For CGAACGGAAACGTTTTCG ((((((....)))..))), the folding enthalpy in data set [1] is -16.3 kcal/mol. In data set [2], the Tm is 30.4 °C.

Turning to GTCTAAACGAAAGTTGAC (((..(((....)))))), the folding enthalpy in data set [1] is -17.7 kcal/mol. The Tm in data set [2] amounted to 34.5 °C.

For GCTTCTCCGAAAGGAAGC (((..(((....)))))), the folding enthalpy in data set [1] is -24.2 kcal/mol. Further, the Tm in data set [2] was found to be 45.3 °C.

With GTGGTCGAAAGACAACAC ((((((....)))..))), the folding enthalpy in data set [1] was -18.7 kcal/mol. In data set [2], the Tm worked out at 46.8 °C.

For the sequence GATCAAATGGTTGATC ((((((....)))))), in data set [1], the folding enthalpy was -28.5 kcal/mol. Also, the Tm in data set [2] is 39.6 °C.

In the case of GATCAAACCTTGATC ((((((...)))))), in data set [1], the folding enthalpy is -29.1 kcal/mol. The Tm in data set [2] is 40.9 °C.

For GCAGGCACGAAAGTGTGC (((..(((....)))))), the folding enthalpy in data set [1] is -14.9 kcal/mol. In data set [2], the Tm was determined as 39.1 °C.

Turning to GATCCGTGGCGGATC ((((((...)))))), the folding enthalpy in data set [1] is -41.5 kcal/mol. Moreover, in data set [2], the Tm was 56.3 °C.

For GATCTGGACCAGATC ((((((...)))))), in data set [1], the folding enthalpy was -39.7 kcal/mol. Further, in data set [2], the Tm was 49.9 °C.

For GATCGTAAGTACGATC ((((((....)))))), the folding enthalpy in data set [1] was -32.9 kcal/mol. Further, the Tm in data set [2] is 53.3 °C.

Regarding GATCTCTATGAGATC ((((((...)))))), the folding enthalpy in data set [1] is -31.3 kcal/mol. Further, the Tm in data set [2] was 54.6 °C.

GCAAGTCGAAAGACCTGC (((.(((....))).))): the folding enthalpy in data set [1] was -29.6 kcal/mol. Further, in data set [2], the Tm was found to be 47.9 °C.

For the sequence GTGGACGAAAGTCAGCAC ((((((....)))..))), in data set [1], the folding enthalpy is -16.1 kcal/mol. Besides, the Tm in data set [2] turned out to be 40.3 °C.

For the sequence GATCACGCCGTGATC ((((((...)))))), in data set [1], the folding enthalpy is -29.8 kcal/mol. The Tm in data set [2] amounted to 63.2 °C.

For GAACCCGAAAGGGAATTC ((((((....)))..))), the folding enthalpy in data set [1] is -12.1 kcal/mol. In addition, the Tm in data set [2] turned out to be 31.4 °C.

Turning to GGCGGTGGAAACACCACC ((.((((....)))).)), the folding enthalpy in data set [1] is -27.5 kcal/mol. For the same sequence, in data set [2], the Tm came out at 53 °C.

GATCTATGATTAGATC ((((((....)))))): in data set [1], the folding enthalpy was -31.9 kcal/mol. In addition, in data set [2], the Tm turned out to be 39.8 °C.

For the sequence GTGATCACGAAAGTGCAC (((..(((....)))))), the folding enthalpy in data set [1] was -12.5 kcal/mol. Also, the Tm in data set [2] is 30.7 °C.

For the sequence GACACGGCGAAAGCCGTC (((..(((....)))))), the folding enthalpy in data set [1] is -6.25 kcal/mol. Besides, the Tm in data set [2] was 32.9 °C.

As to GTACCTGGAAACGGGTAC (((((.(....).))))), the folding enthalpy in data set [1] is -41.8 kcal/mol. Moreover, in data set [2], the Tm was 50.4 °C.

As for GTCCACGGAAACGTGGGC (.(((((....))))).), in data set [1], the folding enthalpy is -28.2 kcal/mol. Also, in data set [2], the Tm is 62.1 °C.

As to GACATAGCGAAAGCTGTC (((..(((....)))))), the folding enthalpy in data set [1] is -20.5 kcal/mol. Also, the Tm in data set [2] came to 47.1 °C.
